Source: ChEMBL document CHEMBL5058577, “EUbOPEN Chemogenomics Library 2 (Multiplex)” (2022)

Tested on: HEK-293T
Test: Multiplex assay against HEK293T
Assay type: toxicity, cell-based
Settings: human
Method in brief: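 At seeding, live cells were stained with Hoechst33342, BioTracker Green Microtubule Cytoskeleton Dye, MitoTracker Red and Annexin V Alexa Fluor 680. After compound addition they were imaged on a CQ1 microscope at 37°C and 5% CO2, and CellPathfinder machine-learning gating sorted them into Hoechst high-intensity objects or normal cells, with normal cells further split into healthy, pyknosed or fragmented nuclei and pyknosed cells into mitotic or apoptotic. Tubulin, mitochondrial-mass and membrane-permeability phenotypes are given as per cents of cells with healthy nuclei.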

[1] = 12 h, 1 µM, compound concentration 1 uM, replicate 1
[2] = 12 h, 1 µM, compound concentration 1 uM, replicate 2
[3] = 12 h, 10 µM, compound concentration 10 uM, replicate 1
[4] = 12 h, 10 µM, compound concentration 10 uM, replicate 2
[5] = 24 h, 1 µM, compound concentration 1 uM, replicate 1
[6] = 24 h, 1 µM, compound concentration 1 uM, replicate 2
[7] = 24 h, 10 µM, compound concentration 10 uM, replicate 1
[8] = 24 h, 10 µM, compound concentration 10 uM, replicate 2
[9] = 48 h, 1 µM, compound concentration 1 uM, replicate 1
[10] = 48 h, 1 µM, compound concentration 1 uM, replicate 2
[11] = 48 h, 10 µM, compound concentration 10 uM, replicate 1
[12] = 48 h, 10 µM, compound concentration 10 uM, replicate 2

Cc1ccc(C(C)(O)c2nc3ccccc3s2)c(C)c1 (stereo unspecified)
Population Apoptotic (%) [1]: 30% | Population Fragmented Nuclei (%) [1]: 19% | Population Healthy Nuclei (%) [1]: 72% | Population Hoechst High Intensity Objects (%) [1]: 4% | Population Membrane Permeable-Phenotype (%) [1]: 1% | Population Mitochondria Different-Phenotype (%) [1]: 36% | Population Mitotic Cells (%) [1]: 70% | Population Normal (%) [1]: 95% | Population Pyknosed Nuclei (%) [1]: 8% | Population Tubulin-Different-Phenotype (%) [1]: 30% | Total Cell Count [1]: 483 | Population Apoptotic (%) [2]: 41% | Population Fragmented Nuclei (%) [2]: 4% | Population Healthy Nuclei (%) [2]: 79% | Population Hoechst High Intensity Objects (%) [2]: 5% | Population Membrane Permeable-Phenotype (%) [2]: 0% | Population Mitochondria Different-Phenotype (%) [2]: 63% | Population Mitotic Cells (%) [2]: 58% | Population Normal (%) [2]: 94% | Population Pyknosed Nuclei (%) [2]: 16% | Population Tubulin-Different-Phenotype (%) [2]: 25% | Total Cell Count [2]: 308 | Population Apoptotic (%) [3]: 56% | Population Fragmented Nuclei (%) [3]: 5% | Population Healthy Nuclei (%) [3]: 82% | Population Hoechst High Intensity Objects (%) [3]: 8% | Population Membrane Permeable-Phenotype (%) [3]: 0% | Population Mitochondria Different-Phenotype (%) [3]: 62% | Population Mitotic Cells (%) [3]: 43% | Population Normal (%) [3]: 91% | Population Pyknosed Nuclei (%) [3]: 12% | Population Tubulin-Different-Phenotype (%) [3]: 44% | Total Cell Count [3]: 412 | Population Apoptotic (%) [4]: 36% | Population Fragmented Nuclei (%) [4]: 7% | Population Healthy Nuclei (%) [4]: 78% | Population Hoechst High Intensity Objects (%) [4]: 7% | Population Mitochondria Different-Phenotype (%) [4]: 72% | Population Mitotic Cells (%) [4]: 63% | Population Normal (%) [4]: 92% | Population Pyknosed Nuclei (%) [4]: 13% | Population Tubulin-Different-Phenotype (%) [4]: 25% | Total Cell Count [4]: 318 | Population Apoptotic (%) [5]: 26% | Population Fragmented Nuclei (%) [5]: 18% | Population Healthy Nuclei (%) [5]: 73% | Population Hoechst High Intensity Objects (%) [5]: 3% | Population Membrane Permeable-Phenotype (%) [5]: 1% | Population Mitochondria Different-Phenotype (%) [5]: 15% | Population Mitotic Cells (%) [5]: 73% | Population Normal (%) [5]: 96% | Population Pyknosed Nuclei (%) [5]: 8% | Population Tubulin-Different-Phenotype (%) [5]: 11% | Total Cell Count [5]: 645 | Population Apoptotic (%) [6]: 32% | Population Fragmented Nuclei (%) [6]: 6% | Population Healthy Nuclei (%) [6]: 85% | Population Membrane Permeable-Phenotype (%) [6]: 0% | Population Mitochondria Different-Phenotype (%) [6]: 36% | Population Mitotic Cells (%) [6]: 67% | Population Pyknosed Nuclei (%) [6]: 7% | Population Tubulin-Different-Phenotype (%) [6]: 16% | Total Cell Count [6]: 447 | Population Apoptotic (%) [7]: 28% | Population Fragmented Nuclei (%) [7]: 6% | Population Healthy Nuclei (%) [7]: 82% | Population Hoechst High Intensity Objects (%) [7]: 8% | Population Membrane Permeable-Phenotype (%) [7]: 0% | Population Mitochondria Different-Phenotype (%) [7]: 42% | Population Mitotic Cells (%) [7]: 71% | Population Normal (%) [7]: 91% | Population Pyknosed Nuclei (%) [7]: 11% | Population Tubulin-Different-Phenotype (%) [7]: 34% | Total Cell Count [7]: 487 | Population Apoptotic (%) [8]: 36% | Population Fragmented Nuclei (%) [8]: 10% | Population Healthy Nuclei (%) [8]: 78% | Population Hoechst High Intensity Objects (%) [8]: 6% | Population Mitochondria Different-Phenotype (%) [8]: 63% | Population Mitotic Cells (%) [8]: 63% | Population Normal (%) [8]: 93% | Population Pyknosed Nuclei (%) [8]: 10% | Population Tubulin-Different-Phenotype (%) [8]: 23% | Total Cell Count [8]: 379 | Population Apoptotic (%) [9]: 17% | Population Fragmented Nuclei (%) [9]: 20% | Population Healthy Nuclei (%) [9]: 73% | Population Hoechst High Intensity Objects (%) [9]: 2% | Population Membrane Permeable-Phenotype (%) [9]: 1% | Population Mitochondria Different-Phenotype (%) [9]: 15% | Population Mitotic Cells (%) [9]: 82% | Population Normal (%) [9]: 97% | Population Pyknosed Nuclei (%) [9]: 5% | Population Tubulin-Different-Phenotype (%) [9]: 12% | Total Cell Count [9]: 964 | Population Apoptotic (%) [10]: 34% | Population Fragmented Nuclei (%) [10]: 13% | Population Healthy Nuclei (%) [10]: 78% | Population Hoechst High Intensity Objects (%) [10]: 3% | Population Mitochondria Different-Phenotype (%) [10]: 22% | Population Mitotic Cells (%) [10]: 65% | Population Normal (%) [10]: 96% | Population Pyknosed Nuclei (%) [10]: 8% | Population Tubulin-Different-Phenotype (%) [10]: 11% | Total Cell Count [10]: 621 | Population Apoptotic (%) [11]: 33% | Population Fragmented Nuclei (%) [11]: 14% | Population Healthy Nuclei (%) [11]: 76% | Population Hoechst High Intensity Objects (%) [11]: 2% | Population Membrane Permeable-Phenotype (%) [11]: 0% | Population Mitochondria Different-Phenotype (%) [11]: 28% | Population Mitotic Cells (%) [11]: 66% | Population Normal (%) [11]: 97% | Population Pyknosed Nuclei (%) [11]: 9% | Population Tubulin-Different-Phenotype (%) [11]: 18% | Total Cell Count [11]: 713 | Population Apoptotic (%) [12]: 50% | Population Fragmented Nuclei (%) [12]: 13% | Population Healthy Nuclei (%) [12]: 80% | Population Hoechst High Intensity Objects (%) [12]: 3% | Population Membrane Permeable-Phenotype (%) [12]: 1% | Population Mitochondria Different-Phenotype (%) [12]: 33% | Population Mitotic Cells (%) [12]: 50% | Population Normal (%) [12]: 96% | Population Pyknosed Nuclei (%) [12]: 5% | Population Tubulin-Different-Phenotype (%) [12]: 13% | Total Cell Count [12]: 508

CN1CCN(c2nc3cc(C(F)(F)F)ccc3n3cccc23)CC1.O=C(O)/C=C\C(=O)O.O=C(O)/C=C\C(=O)O
Population Apoptotic (%) [1]: 37% | Population Fragmented Nuclei (%) [1]: 5% | Population Healthy Nuclei (%) [1]: 80% | Population Hoechst High Intensity Objects (%) [1]: 10% | Population Membrane Permeable-Phenotype (%) [1]: 0% | Population Mitochondria Different-Phenotype (%) [1]: 48% | Population Mitotic Cells (%) [1]: 62% | Population Normal (%) [1]: 89% | Population Pyknosed Nuclei (%) [1]: 13% | Population Tubulin-Different-Phenotype (%) [1]: 33% | Total Cell Count [1]: 438 | Population Apoptotic (%) [2]: 53% | Population Fragmented Nuclei (%) [2]: 8% | Population Healthy Nuclei (%) [2]: 77% | Population Hoechst High Intensity Objects (%) [2]: 5% | Population Mitochondria Different-Phenotype (%) [2]: 76% | Population Mitotic Cells (%) [2]: 46% | Population Normal (%) [2]: 94% | Population Pyknosed Nuclei (%) [2]: 14% | Population Tubulin-Different-Phenotype (%) [2]: 35% | Total Cell Count [2]: 332 | Population Apoptotic (%) [3]: 68% | Population Fragmented Nuclei (%) [3]: 7% | Population Healthy Nuclei (%) [3]: 76% | Population Hoechst High Intensity Objects (%) [3]: 14% | Population Membrane Permeable-Phenotype (%) [3]: 0% | Population Mitochondria Different-Phenotype (%) [3]: 73% | Population Mitotic Cells (%) [3]: 31% | Population Normal (%) [3]: 85% | Population Pyknosed Nuclei (%) [3]: 15% | Population Tubulin-Different-Phenotype (%) [3]: 64% | Total Cell Count [3]: 396 | Population Apoptotic (%) [4]: 64% | Population Fragmented Nuclei (%) [4]: 5% | Population Hoechst High Intensity Objects (%) [4]: 9% | Population Mitochondria Different-Phenotype (%) [4]: 89% | Population Mitotic Cells (%) [4]: 35% | Population Normal (%) [4]: 90% | Population Pyknosed Nuclei (%) [4]: 18% | Population Tubulin-Different-Phenotype (%) [4]: 66% | Total Cell Count [4]: 286 | Population Apoptotic (%) [5]: 33% | Population Fragmented Nuclei (%) [5]: 9% | Population Healthy Nuclei (%) [5]: 81% | Population Hoechst High Intensity Objects (%) [5]: 6% | Population Membrane Permeable-Phenotype (%) [5]: 1% | Population Mitochondria Different-Phenotype (%) [5]: 30% | Population Mitotic Cells (%) [5]: 66% | Population Normal (%) [5]: 93% | Population Pyknosed Nuclei (%) [5]: 9% | Population Tubulin-Different-Phenotype (%) [5]: 24% | Total Cell Count [5]: 557 | Population Apoptotic (%) [6]: 54% | Population Fragmented Nuclei (%) [6]: 6% | Population Healthy Nuclei (%) [6]: 83% | Population Membrane Permeable-Phenotype (%) [6]: 0% | Population Mitochondria Different-Phenotype (%) [6]: 50% | Population Mitotic Cells (%) [6]: 45% | Population Pyknosed Nuclei (%) [6]: 10% | Population Tubulin-Different-Phenotype (%) [6]: 25% | Total Cell Count [6]: 390 | Population Apoptotic (%) [7]: 41% | Population Fragmented Nuclei (%) [7]: 8% | Population Healthy Nuclei (%) [7]: 77% | Population Hoechst High Intensity Objects (%) [7]: 9% | Population Membrane Permeable-Phenotype (%) [7]: 0% | Population Mitochondria Different-Phenotype (%) [7]: 65% | Population Mitotic Cells (%) [7]: 58% | Population Normal (%) [7]: 90% | Population Pyknosed Nuclei (%) [7]: 13% | Population Tubulin-Different-Phenotype (%) [7]: 62% | Total Cell Count [7]: 490 | Population Apoptotic (%) [8]: 63% | Population Fragmented Nuclei (%) [8]: 10% | Population Healthy Nuclei (%) [8]: 78% | Population Hoechst High Intensity Objects (%) [8]: 7% | Population Mitochondria Different-Phenotype (%) [8]: 79% | Population Mitotic Cells (%) [8]: 36% | Population Normal (%) [8]: 92% | Population Pyknosed Nuclei (%) [8]: 10% | Population Tubulin-Different-Phenotype (%) [8]: 58% | Total Cell Count [8]: 378 | Population Apoptotic (%) [9]: 20% | Population Fragmented Nuclei (%) [9]: 13% | Population Healthy Nuclei (%) [9]: 78% | Population Hoechst High Intensity Objects (%) [9]: 3% | Population Membrane Permeable-Phenotype (%) [9]: 2% | Population Mitochondria Different-Phenotype (%) [9]: 17% | Population Mitotic Cells (%) [9]: 79% | Population Normal (%) [9]: 96% | Population Pyknosed Nuclei (%) [9]: 7% | Population Tubulin-Different-Phenotype (%) [9]: 17% | Total Cell Count [9]: 915 | Population Apoptotic (%) [10]: 37% | Population Healthy Nuclei (%) [10]: 79% | Population Hoechst High Intensity Objects (%) [10]: 5% | Population Membrane Permeable-Phenotype (%) [10]: 0% | Population Mitochondria Different-Phenotype (%) [10]: 42% | Population Mitotic Cells (%) [10]: 62% | Population Normal (%) [10]: 94% | Population Tubulin-Different-Phenotype (%) [10]: 21% | Total Cell Count [10]: 535 | Population Apoptotic (%) [11]: 50% | Population Fragmented Nuclei (%) [11]: 15% | Population Healthy Nuclei (%) [11]: 75% | Population Hoechst High Intensity Objects (%) [11]: 10% | Population Membrane Permeable-Phenotype (%) [11]: 2% | Population Mitochondria Different-Phenotype (%) [11]: 41% | Population Mitotic Cells (%) [11]: 50% | Population Normal (%) [11]: 89% | Population Pyknosed Nuclei (%) [11]: 8% | Population Tubulin-Different-Phenotype (%) [11]: 44% | Total Cell Count [11]: 672 | Population Apoptotic (%) [12]: 52% | Population Fragmented Nuclei (%) [12]: 11% | Population Healthy Nuclei (%) [12]: 77% | Population Hoechst High Intensity Objects (%) [12]: 12% | Population Membrane Permeable-Phenotype (%) [12]: 0% | Population Mitochondria Different-Phenotype (%) [12]: 65% | Population Mitotic Cells (%) [12]: 47% | Population Normal (%) [12]: 87% | Population Pyknosed Nuclei (%) [12]: 10% | Population Tubulin-Different-Phenotype (%) [12]: 56% | Total Cell Count [12]: 472
